Most compounds without a hit are left out; they make up all but 3.8% or so of the library.
HSF1 inhib = HSF1 inhibitors in luciferase reporter cells, primary screen, cell-based, NIH3T3, luminescence. NIH3T3-HGL HSE-luciferase, MG132-induced, luminescence 8 h; hits give low values. activity change, negative = inhibition, % at 7.5 µM (by protocol). 300,000 compounds, 0.77% hits. AID 2098, 2009;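 active means more than half of replicate wells show activity change below -50%, luminescence cut by over half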;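 further: luciferase reports HSF-1 transcriptional activity via heat shock element; 0% = median of DMSO wells and -100% = zero luminescence signal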
HSF1 activator = HSF-1 activators, primary screen, NIH3T3-HGL cells, MG132 stress, luminescence, single point. 300,000 compounds, 1.7% hits. activation, % at 9 µM. NIH3T3-HGL HSF-1 luciferase reporter, 8 h; 100% = twice DMSO control signal;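 active means mean replicate activation of at least 50% with a set share of replicates each reaching 50%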;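 further: 0% = median of the neutral control wells and 100% = twice that signal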
NS3 helicase inh = inhibitors of HCV NS3 helicase, primary screen, biochemical, Cy5 molecular beacon fluorescence. NS3 helicase DNA unwinding. inhibition, % at 10.9 µM. 290,000 compounds, 0.56% hits;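 active means inhibition above the mean of all tested compounds plus 3 SD, set per campaign, cut at about 35% in these data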;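 further: 0% = DMSO wells and 100% = thioflavine S control wells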
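assay system = NS3 helicase fragment of HCV | buffer or medium = MOPS pH 6.5, MgCl2, DTT, Tween20, BSA | timing = 60 min unwinding reaction at 25 °C after ATP addition | signal = Cy5 beacon fluorescence read at start and 1 h | read-out basis = % inhibition of unwinding | control set = low DMSO, high thioflavine S at 110 µM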
HSP90 inh = HSP90 inhibitors, primary screen, cell lysate, luminescence | Rabbit reticulocyte lysate, luciferase refolding luminescence, 3 h | inhibition, % at 5.6 µM | 290,000 compounds, 0.91% hits;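 active means inhibition above the screen-wide mean plus 3 SD, computed separately per campaign, cut at about 16% in these data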;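 further: 0% = DMSO wells and 100% = 60 µM geldanamycin wells; inhibitors lower the luminescence because luciferase stays unfolded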
Hep lipid drop = inhibitors of hepatocyte lipid droplet formation, primary screen, imaging, high-throughput imaging, BODIPY stain. 240,000 compounds, 0.4% hits. AID 1656, 2009. inhibition, % at 6.5 µM. AML12 mouse hepatocytes, oleate lipid droplets;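 active means lipid droplet intensity inhibited by at least 50%, with more than 500 cells counted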
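Technique: fluorescence imaging, 20x objective, two fields per well / Assay system: AML12 hepatocytes (mouse) / Measure: % inhibition of lipid droplet signal / Doses: 6.5 µM single-point dosing / Incubation: overnight exposure / Reagent: 100 µM oleic acid challenge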
An asterisk follows results filed as active; . = no result shown.

SMILES	HSF1 inhib	HSF1 activator	NS3 helicase inh	HSP90 inh	Hep lipid drop
CCOc1ccc(NC(=O)c2cccnc2C(=O)O)cc1	-66*	-67	0	-3	.
C#CC[N+]1(CC#Cc2ccccc2)CCCCC1	49	82*	0	-1	13
COc1ccc(-c2cc(C(=O)Nc3ccc(Cl)cc3Cl)c3ccccc3n2)cc1OC	13	31	16	1	-7
N#C/C(=C\c1ccc(Sc2ccc(Cl)cc2)o1)c1nc2ccccc2[nH]1	.	.	14	2	-6
O=C(COC(=O)CNC(=O)c1ccco1)NCc1ccc(F)cc1	-5	-7	2	0	2
COC(=O)c1ccc(-n2ccnc2)cc1	-7	-10	-4	-2	6
CC(C)CN1CCC(Oc2cccc(C(=O)NCCc3ccccc3)c2)CC1	7	4	-3	-3	-6
O=C(NC1CCCC1)C(c1ccncc1)N(Cc1ccco1)C(=O)c1ccc(-c2ccccc2)[nH]1 (stereo not drawn)	114	122*	-5	-1	18
C#CCOCCOCCOCCNc1nc(N2CCN(C(=O)C([C@@H](C)CC)n3cc(C(N)Cc4ccc(O)cc4)nn3)CC2)nc(N2CCN(C(=O)[C@H](CCC(=O)O)n3cc(C(N)Cc4ccc(O)cc4)nn3)CC2)n1 (stereo partly drawn)	-1	5	-64	7	0
Cc1cc(OCc2cc(C(=O)NC3CCC3)no2)cc(C)c1Cl	1	15	-12	1	-7
Cn1nc(N)c2c(-c3ccccc3)c(C#N)c(N)nc21	-69*	-75	-4	-2	35
CN(Cc1c(C(=O)N/N=C/c2ccc(O)cc2)nnn1-c1nonc1N)C1CCCCC1	0	-6	-16	-1	0
COc1cc(OC)cc(C(=O)N2CCN(Cc3ccc4c(c3)OCO4)CC2)c1	-6	-2	-3	2	24
CSc1ccc(C2c3[nH]c4ccccc4c3CCN2C(=O)c2cc(C)n(C)n2)cc1 (stereo not drawn)	37	53*	-3	0	44
CCCCn1c(N)c(N(CC(C)C)C(=O)c2cccc(S(=O)(=O)N3CCCCC3)c2)c(=O)[nH]c1=O	-71*	-77	.	.	.
COc1cccc(NC(=O)Cc2ccccc2)c1	3	-5	1	4	.
Cn1ccc(C(=O)N/N=C/c2ccncc2)n1	35	78*	1	1	-5
Cc1ccc(-n2c(SCC(=O)Nc3cc(S(=O)(=O)N4CCOCC4)ccc3Cl)nc3ccccc3c2=O)cc1	29	73*	0	-5	-9
CC(=O)Oc1ccc(C(=O)Nc2ccc(S(=O)(=O)NCC3CCCO3)cc2)cc1 (stereo not drawn)	-2	-8	2	-2	5
Cc1cc(NC(=O)CSc2nc3c(cc2C#N)CCC3)no1	55	84*	0	-4	1
CC(Oc1ccc(Cl)cc1)C(=O)/C=C/N(C)C (stereo not drawn)	11	54*	12	-8	.
Cc1ccc(-n2ncc3c(N4CCN(c5ccccc5)CC4)ncnc32)c(C)c1	-23	-29	0	2	.
CC(C)Cn1c(=O)c(C(=O)Nc2ccccc2S(N)(=O)=O)c(O)c2ccccc21	2	5	13	4	-11
CC(C)CNC(=O)C1Nc2ccccc2C2C=CCC12 (stereo not drawn)	7	13	.	.	.
CCOc1ccc(-n2c(=S)sc3c(=O)[nH]c(SCC(=O)NC(C)CC)nc32)cc1 (stereo not drawn)	42	72*	6	0	-15
SMILES	HSF1 inhib	HSF1 activator	NS3 helicase inh	HSP90 inh	Hep lipid drop
CC1(C)COC(/C=C/c2ccc([N+](=O)[O-])cc2)=N1	78	118*	16	3	-20
COc1cc([N+](=O)[O-])ccc1NC(=O)C[n+]1cccc(C)c1	-8	-8	26	5	-5
Cc1ccccc1C(=O)O/N=C1\CCS(=O)(=O)c2sccc21	47	74*	9	0	-15
CCN(CC)C(=O)COc1ccc(/C=C(\C#N)S(=O)(=O)c2ccccc2)cc1OC	-4	-8	4	-2	9
N#Cc1ccccc1COC(=O)c1cc(=O)c2ccccc2o1	24	63*	2	0	-6
COc1ccc(/C=C(\C#N)C(=O)NCc2ccccc2)cc1O	7	18	2	-1	1
CCOC(=O)Cc1csc(NC(=O)c2ccoc2C)n1	16	57*	-1	1	-13
Cc1ccc(Nc2ncnc3c2oc2ccccc23)cc1	36	47	-12	5	2
NS(=O)(=O)c1ccc(Cl)cc1[N+](=O)[O-]	-2	9	13	3	34
CCOC(=O)c1c(C)[nH]c(C(=O)Cn2nnc(-c3ccccc3Cl)n2)c1C	26	61*	2	0	.
Cc1ccc(-c2cc(C(=O)N3CCN(c4ncccn4)CC3)c3cc(Br)ccc3n2)o1	47	76*	26	4	.
C/C(=N\NC(=O)c1c[nH]c2ccccc12)c1ccc(C)o1	1	8	4	0	2
COc1cc(C(c2c(C)[nH][nH]c2=O)c2c(C)[nH][nH]c2=O)ccc1OCc1ccc([N+](=O)[O-])cc1	140	205*	1	8	-9
C/C(=N/NC(=O)c1ccco1)c1ccc(Br)s1	6	9	-6	-7	26
CC1CCN(CC(=O)Nc2ccc(S(=O)(=O)NC3CC3)cc2)CC1	-65*	-72	-6	1	4
c1ccc2c(-c3nc(-c4ccncc4)no3)cccc2c1	36	78*	-1	-1	11
CC(=O)c1ccc(/C=C/c2nc3ccccc3n2C)o1	25	66*	21	2	9
O=C(NC1CCCC1)C(c1ccncc1)N(Cc1ccccc1)C(=O)c1ccc(-c2ccccc2)[nH]1 (stereo not drawn)	44	73*	-12	-6	-30
CC(C)(C)C(=O)NC(=S)N1CCc2ccccc21	-1	0	1	-3	2
CSc1cccc(NC(=O)Nc2ccc(Cl)cc2)c1	0	18	3	0	.
CCOc1cc(/C=C2/SC(=S)NC2=O)ccc1OC(=O)c1ccco1	2	-9	2	2	10
Cc1ccc(-c2nnc(SCC(=O)Nc3nccs3)n2N)cc1	-61*	-64	-4	-2	12
Cc1cc2cc(CCNC(=O)C(=O)c3c[nH]c4ccccc34)c(=O)[nH]c2cc1C	-63*	-65	-19	4	-4
